The test system of data set [1] is ZIKV (FLR strain, Colombia, 2015). The data set is described as follows: Anti-ZIKV. It counts as cell-based, Zika virus. The conditions noted are these: Vero cells; for % inhibition of ZIKV at 10 μM: ZIKV FLV (FLR) strain, viral titer vs untreated.
In data set [2] the test system is Vero cells. Briefly: Cytotoxicity to Vero cells in the anti-ZIKV screen. It counts as cell-based, monkey. The conditions noted are these: 10 μM screen; in Table 2 printed in the % inhibition at 10 μM column. The method in brief: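 Cytopathic effect and cell death were scored by microscope, with MTT to quantitate viable cells. Compounds giving CPE-like phenotype or cell death at 10 μM were flagged as cytotoxic.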

The test system of data set [3] is ZIKV RNA. The data set is described as follows: Quantitative RT-PCR of ZIKV RNA copies in supernatant of infected Vero cells. It counts as cell-based, Zika virus. The method in brief:
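Viral RNA was extracted with TRIzol from 50 μL of culture supernatant. One-step TaqMan RT-qPCR used ZIKV-specific primers and probe amplifying envelope gene region 3. ZIKV RNA was expressed as copies/mL, calculated from a standard curve.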

The test system of data set [4] is Zika virus NS5, NS3 and capsid proteins. Briefly: Western blot of viral NS5, NS3 and capsid proteins in ZIKV-infected Vero cells. It counts as cell-based. The conditions noted are these: 48h. A general note: A western blot detects proteins with antibodies after separation by electrophoresis.
In data set [5] the test system is ZIKV. The data set is described as follows: Anti-ZIKV activity in Vero cells with added glutathione. It counts as cell-based, Zika virus. The conditions noted are these: 1 mM GSH in culture media. In outline:
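ZIKV (FLR strain) infected Vero cells were given test compound in culture medium supplemented with 1 mM glutathione, a nucleophilic thiol, to test whether the compound acts by covalent reaction. Anti-ZIKV activity was read in the cell-based antiviral assay.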

For data set [6], the system named is ZIKV (FLV strain). The data set is described as follows: Time-of-addition. The conditions noted are these: 1 μM, added together with virus, Vero cells. It is filed as cell-based, Zika virus.

Several values for one entry are separate records, joined by “and”; a condition that tells them apart may be missing. Equal values may be shown once. Entries after “also recorded” stand apart in the source; their conditions may differ. Where a name gives a salt, the structure may show the parent alone.

As for “3-(3-tert-Butylphenyl)-2-[2-(1-naphthyl)ethenyl]-4(3H)-quinazolinone [Compound 19]”, the “% inhibition of ZIKV at 10 μM” value in data set [1] (10 μM, 10 µM) was 68% and 68.4%.
Take “3-(3-tert-Butylphenyl)-2-[2-(3-methoxyl-2-pyridinyl)ethenyl]-4(3H)-quinazolinone [Compound 11]”: in data set [1] (10 μM), the “% inhibition of ZIKV at 10 μM” value turned out to be 0%.
With “3-(3-tert-Butylphenyl)-2-[2-(4-trifluoromethyl-3-pyridinyl)ethenyl]-4(3H)-quinazolinone [Compound 3]”, the “% inhibition of ZIKV at 10 μM” value in data set [1] (10 μM) is recorded as 90.0%.
“6-(4-Methylpiperazin-1-yl)-3-(3-tert-butylphenyl)-2-(2,6-dimethoxystyryl)-4(3H)-quinazolinone [Compound 40]”: the “Cytotoxicity to Vero cells” value in data set [2] is on record as “Cytotoxic”.
Turning to “6-(Piperidin-1-yl)-3-(3-tert-butylphenyl)-2-(2,6-dimethoxystyryl)-4(3H)-quinazolinone [Compound 39]”, the “% inhibition of ZIKV at 10 μM” value in data set [1] (10 μM) was found to be 96.8%.
Take `CCN(CC)c1ccc2nc(/C=C/c3cccc(OC)n3)n(-c3cccc(C(C)(C)C)c3)c(=O)c2c1` [Compound 1, 6-Diethylamino-3-(3-tert-butylphenyl)-2-[2-(6-methoxyl-2-pyridinyl)ethenyl]-4(3H)-quinazolinone]: the “fold activity enhancement to inhibit ZIKV replication compared to unsubstituted compound 11” value in data set [1] (10 μM) is ≥ 1,000 fold.
Take `CC(C)(C)c1cccc(-n2c(/C=C/c3cccnc3)nc3ccccc3c2=O)c1` [Compound 12, 3-(3-tert-Butylphenyl)-2-[2-(3-pyridinyl)ethenyl]-4(3H)-quinazolinone]: the “% inhibition of ZIKV at 10 μM” value in data set [1] (10 μM) is “inactive”.
`CC(C)(C)c1cccc(-n2c(/C=C/c3ccccc3)nc3ccccc3c2=O)c1` [Compound 15, 3-(3-tert-Butylphenyl)-2-(2-phenylethenyl)-4(3H)-quinazolinone]: in data set [1] (10 μM), the “% inhibition of ZIKV at 10 μM” value was “inactive”.
Same read-out and setting: then `COc1cccc(/C=C/c2nc3ccc(Cl)cc3c(=O)n2-c2cccc(C(C)(C)C)c2)n1` [Compound 20, 6-Chloro-3-(3-tert-butylphenyl)-2-[2-(6-methoxyl-2-pyridinyl)ethenyl]-4(3H)-quinazolinone], with “inactive”; and `COc1ccc2nc(/C=C/c3cccc(OC)n3)n(-c3cccc(C(C)(C)C)c3)c(=O)c2c1` [Compound 21, 6-Methoxy-3-(3-tert-butylphenyl)-2-[2-(6-methoxyl-2-pyridinyl)ethenyl]-4(3H)-quinazolinone], with “inactive”.
`COc1cccc(/C=C/c2nc3ccc(N4CCCCC4)cc3c(=O)n2-c2cccc(C(C)(C)C)c2)n1` [Compound 22, 6-(Piperidin-1-yl)-3-(3-tert-butylphenyl)-2-[2-(6-methoxyl-2-pyridinyl)ethenyl]-4(3H)-quinazolinone]: the “ZIKV RNA copies in the supernatant” value in data set [3] is given as “dose-dependently reduce”.
Turning to `COc1cccc(/C=C/c2nc3ccc(N4CCNCC4)cc3c(=O)n2-c2cccc(C(C)(C)C)c2)n1` [Compound 25, 6-(Piperazin-1-yl)-3-(3-tert-butylphenyl)-2-[2-(6-methoxyl-2-pyridinyl)ethenyl]-4(3H)-quinazolinone hydrochloride], in data set [2], the “Cytotoxicity to Vero cells” value is “significant cytotoxicity; also recorded: Cytotoxic”.
Same read-out and setting: then `COc1cccc(/C=C/c2nc3ccc(N4CCN(C)CC4)cc3c(=O)n2-c2cccc(C(C)(C)C)c2)n1` [Compound 26, 6-(4-Methylpiperazin-1-yl)-3-(3-tert-butylphenyl)-2-[2-(6-methoxyl-2-pyridinyl)ethenyl]-4(3H)-quinazolinone], with “Cytotoxic”.
Regarding `COc1cccc(/C=C/c2nc3ccc(N4CCOCC4)cc3c(=O)n2-c2cccc(C(C)(C)C)c2)n1` [Compound 27, 6-Morpholino-3-(3-tert-butylphenyl)-2-[2-(6-methoxyl-2-pyridinyl)ethenyl]-4(3H)-quinazolinone], the “fold more potent antiviral activity than compound 22” value in data set [1] (ZIKV-FLR, EC50 comparison) is given as ~ 4 ×. Further, the “Cytotoxicity to Vero cells” value in data set [2] is recorded as “without cytotoxicity”. The “ZIKV RNA copies in the supernatant” value in data set [3] is listed as “dose-dependently reduce”. Also, the “cellular levels of viral NS5, NS3 and capsid proteins” value in data set [4] is “significantly reduce”. In addition, the “anti-ZIKV activity in the presence of GSH” value in data set [5] is on record as “not affected”. Further, the “viral titer reduction, 2h-pretreatment” value in data set [6] is given as no less than 90%.
Turning to `COc1cccc(/C=C/c2nc3ccc(N4CCC(N5CCOCC5)CC4)cc3c(=O)n2-c2cccc(C(C)(C)C)c2)n1` [Compound 28, 6-(4-Morpholinopiperidin-1-yl)-3-(3-tert-butylphenyl)-2-[2-(6-methoxyl-2-pyridinyl)ethenyl]-4(3H)-quinazolinone], in data set [2], the “Cytotoxicity to Vero cells” value is listed as “without cytotoxicity”.
For `COc1cccc(/C=C/c2nc3ccc(-c4ccncc4)cc3c(=O)n2-c2cccc(C(C)(C)C)c2)n1` [Compound 29, 6-(Pyridin-4-yl)-3-(3-tert-butylphenyl)-2-[2-(6-methoxypyridin-2-yl)vinyl]-4(3H)-quinazolinone dihydrochloride], the “% inhibition of ZIKV at 10 μM” value in data set [1] (10 μM) was “inactive”.
Regarding `COc1cccc(-c2ccc3nc(/C=C/c4cccc(OC)n4)n(-c4cccc(C(C)(C)C)c4)c(=O)c3c2)c1` [Compound 30, 6-(3-Methoxyphenyl)-3-(3-tert-butylphenyl)-2-[2-(6-methoxypyridin-2-yl)vinyl]-4(3H)-quinazolinone], the “% inhibition of ZIKV at 10 μM” value in data set [1] (10 μM) is “inactive”.
With `CC(C)(C)c1cccc(-n2c(/C=C/c3ccc(C(F)(F)F)cc3)nc3ccc(N4CCCCC4)cc3c2=O)c1` [Compound 36], in data set [1] (10 μM, 10 µM), the “% inhibition of ZIKV at 10 μM” value is on record as 90%.
`COc1cccc(CCc2nc3ccc(N4CCCCC4)cc3c(=O)n2-c2cccc(C(C)(C)C)c2)n1` [Compound 53, 6-(Piperidin-1-yl)-3-(3-tert-butylphenyl)-2-[2-(6-methoxypyridin-2-yl)ethyl]-4(3H)-quinazolinone]: the “% inhibition of ZIKV at 10 μM” value in data set [1] (10 μM) was “inactive”.
On the same count and under the same terms, then `COc1cccc(CCc2nc3ccc(N4CCOCC4)cc3c(=O)n2-c2cccc(C(C)(C)C)c2)n1` [Compound 54, 6-Morpholino-3-(3-tert-butylphenyl)-2-[2-(6-methoxypyridin-2-yl)ethyl]-4(3H)-quinazolinone], with “inactive”.

The values above are taken from paper PMC10463567 (Journal of medicinal chemistry, 2023).
